Source: ChEMBL document CHEMBL3877317, “Quinazolinone derivatives: Synthesis and comparison of inhibitory mechanisms on α-glucosidase” (Bioorg Med Chem, 2017)
Activity calls are given as the source filed them. No cut-off for these calls is given here.

What was measured:
[1] = Inhibition of Saccharomyces cerevisiae alpha-glucosidase type 1 using p-nitro-phenyl-alpha-D-glucopyranoside as substrate preincubated for 10 mins followed by substrate addition measured after 5 mins every 10 secs
Method in brief: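 Enzyme (7 U/mL, 50 µL) with sample at varied concentrations, then 5 mM pNPG (200 µL) in 0.1 M potassium phosphate pH 6.8. A405 read every 10 s at ambient temperature. Relative activity = slope with inhibitor / slope without × 100. Acarbose as positive control.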

[2] = tested on: Saccharomyces cerevisiae; assay: Binding affinity to Saccharomyces cerevisiae alpha-glucosidase type 1 at 25 degC by fluorescence spectrophotometric method
[3] = tested on: Saccharomyces cerevisiae; assay: Binding affinity to Saccharomyces cerevisiae alpha-glucosidase type 1 assessed as fluorescence quenching by measuring relative fluorescence intensity at 60 uM by fluorescence spectrophotometric method
Method in brief: (§1)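 Intrinsic enzyme fluorescence (peak 330 nm) recorded with excitation 280 nm, emission 300-500 nm, 25 °C. Enzyme 0.1 mg/mL in 0.1 mM sodium phosphate buffer; compound series 0-50 µM or 0-60 µM. Relative intensity expressed as F/F0 against enzyme alone.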

[4] = tested on: Saccharomyces cerevisiae; assay: Binding affinity to Saccharomyces cerevisiae alpha-glucosidase type 1 assessed as quenching velocity constant of biomolecular reaction at 25 degC by fluorescence spectrophotometric method
Method in brief: (§2)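 Fluorescence quenching: enzyme (0.1 mg/mL, 50 µL) mixed with sample at varied concentrations in 0.1 mM sodium phosphate buffer, 25 °C. Excitation 280 nm, emission scanned 300-500 nm. F0/F plotted against [Q] and fitted to the Stern-Volmer equation (F0/F = 1 + Kqτ0[Q] = 1 + Ksv[Q]) to give Ksv and Kq.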

[5] = Non-competitive inhibition of Saccharomyces cerevisiae alpha-glucosidase type 1 using p-nitro-phenyl-alpha-D-glucopyranoside as substrate preincubated for 10 mins followed by substrate addition measured after 5 mins every 10 secs by Lineweaver-Burk plot analysis
Method in brief: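 Same pNPG assay (0.1 M potassium phosphate pH 6.8, A405 every 10 s, ambient temperature), inhibitor 0-24 µM (or 0-16 µM). Inhibition type assigned from Lineweaver-Burk plots. KI taken from the secondary plot.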

[6] = tested on: Saccharomyces cerevisiae; assay: Reversible inhibition of Saccharomyces cerevisiae alpha-glucosidase type 1 at 8 to 24 uM using p-nitro-phenyl-alpha-D-glucopyranoside as substrate preincubated for 10 mins followed by substrate addition measured after 5 mins every 10 secs
[7] = tested on: Saccharomyces cerevisiae; assay: Binding affinity to Saccharomyces cerevisiae alpha-glucosidase type 1 assessed as Stern-Volmer quenching constant at 25 degC by fluorescence spectrophotometric method; method in brief: as §2
[8] = tested on: Saccharomyces cerevisiae; assay: Binding affinity to Saccharomyces cerevisiae alpha-glucosidase type 1 assessed as fluorescence quenching by measuring relative fluorescence intensity at 50 uM by fluorescence spectrophotometric method; method in brief: as §1

| Structure (SMILES) | IC50 [1] | K [2] | Activity [3] | Kq [4] | Ki [5] | inhibition [6] | KSV [7] | Activity [8] |
| --- | --- | --- | --- | --- | --- | --- | --- | --- |
| Oc1nc(-c2ccc(F)cc2)nc2ccccc12 | > 57.2 µM |  |  |  |  |  |  |  |
| O=c1[nH]c(-c2ccc(Br)cc2)nc2ccccc12 | 15.6 µM | 1.25 ×10⁴ L/mol | 69.3% | 7.26 ×10¹¹ L/mol.s | 10.6 µM | Active | 7.26 ×10³ L/mol |  |
| C[C@H]1O[C@H](O[C@H]2[C@H](O)[C@@H](O)[C@@H](O[C@H]3[C@H](O)[C@@H](O)C(O)O[C@@H]3CO)O[C@@H]2CO)[C@H](O)[C@@H](O)[C@@H]1N[C@H]1C=C(CO)[C@@H](O)[C@H](O)[C@H]1O (stereo partly specified) [ACARBOSE] | 475 µM |  |  |  |  |  |  |  |
| O=c1[nH]c(-c2ccc(Cl)cc2)nc2ccccc12 | 12.5 µM | 1.78 ×10⁴ L/mol |  | 3.1 ×10¹² L/mol.s | 9.1 µM | Active | 3.1 ×10⁴ L/mol | 39.3% |
